From PubChem BioAssay
Rows were chosen to be rich in hits. Some 2.7% of all compounds tested hit in one or more screens of this group.
TCR-CD3 inh – inhibitors of human TCR-CD3 interaction; TAMRA-labeled TCR probe fluorescence, biochemical; inhibition, % at 9.4 µM; 0.37% of 360,000 active; AID 651800; in the data active means inhibition above about 19%;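 further: recombinant mutant TCR 2C K166C tagged with TAMRA read by polarization; 0% = receptor in buffer alone and 100% = receptor with positive control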
SIAE inh – inhibitors of human sialic acid acetylesterase SIAE; Q9HAT2; SIAE FP-Rh probe binding, fluorescence polarization; inhibition, % at 9.66 µM; 0.69% of 370,000 active; AID 1053197;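 active means inhibition above a cutoff: mean of compounds within the control limits plus 3 SD of those, cut at about 17% in these data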;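 further: 0% = plate median of compound wells and 100% = probe without SIAE protein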
PRMT1 FP inh – PRMT1 (human) inhibition, primary screen; 1.3% of 370,000 active; recombinant PRMT1, activity-based probe fluorescence polarization; Q99873; inhibition, % at 2.79 µM;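 active means inhibition above about 21% made by adding two undisclosed values, limit read from the data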
Target sequence (Q99873 whole entry, looked up): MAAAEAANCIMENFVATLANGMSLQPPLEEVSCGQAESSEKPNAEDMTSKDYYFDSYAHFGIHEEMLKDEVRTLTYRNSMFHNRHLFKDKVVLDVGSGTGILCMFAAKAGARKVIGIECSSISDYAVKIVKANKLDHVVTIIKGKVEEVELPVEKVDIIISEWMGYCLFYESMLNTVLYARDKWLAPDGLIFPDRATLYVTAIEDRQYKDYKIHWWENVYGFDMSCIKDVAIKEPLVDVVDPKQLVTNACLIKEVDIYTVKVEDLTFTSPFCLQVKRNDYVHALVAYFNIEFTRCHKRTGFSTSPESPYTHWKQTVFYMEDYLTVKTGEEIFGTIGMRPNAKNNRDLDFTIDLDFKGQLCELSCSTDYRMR
HTRA1 inh – HTRA1 (human) protease inhibition. recombinant HTRA1, FP-rhodamine activity-based probe, fluorescence polarization. inhibition, % at 5.96 µM. 0.5% of 340,000 active. AID 504803; in the data active means inhibition above about 36%;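 further: 0% = enzyme with DMSO and 100% = wells lacking enzyme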
ABHD4 inh – inhibitors of mouse ABHD4; Q8VD66; purified mABHD4, FP-Rh probe fluorescence polarization; inhibition, % at 8.92 µM; 0.54% of 370,000 active; AID 720543;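 active means inhibition exceeding the mean over every tested compound plus 3 SD, cut at about 30% in these data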;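 further: 0% = plate median of compound wells and 100% = S159A mutant with DMSO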
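System: mouse ABHD4 enzyme, wild type / Medium: HEPES pH 7.0, NaCl, Pluronic buffer / Reagent: FP-Rh activity-based fluorescent probe / Control set: S159A mutant high control, sample median low control / Detection: fluorescence polarization with parallel and perpendicular emission, 525/598 nm / Schedule: 45 min + 60 min at 25 °C / Compound dosing: 8.92 µM, single dose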
An asterisk follows results filed as active; x = no result given.

SMILES	TCR-CD3 inh	SIAE inh	PRMT1 FP inh	HTRA1 inh	ABHD4 inh
CC(=O)Nc1ccc(SCC(=O)Nc2oc(C)c3c(C)n[nH]c(=O)c23)cc1	1.5	-2.5	27.2*	6.8	3.4
O=C(CSc1nccn(-c2ccc(Br)cc2)c1=O)NCc1ccccc1	6.2	-1.4	19.8	-6.0	-6.0
COc1ccccc1C(c1c(O)nc(SC)[nH]c1=O)c1c(O)nc(SC)[nH]c1=O	-0.6	-4.7	8.3	2.5	2.3
Cc1ccc(NC(=O)C2=C(c3ccccc3)S(=O)(=O)CCS2(=O)=O)cc1	1.6	-4.5	61.6*	2.3	3.8
N#CC1=C(N)SC(N)=C(C#N)C1c1ccc([N+](=O)[O-])cc1	0.2	-4.0	30.9*	-0.5	10.0
O=C(CCl)N1N=C(c2ccco2)CC1c1ccco1 (centres undefined)	0.3	7.6	38.1*	-2.5	10.3
Cc1ccc(O)c(NC(=O)CSc2ccc(Cl)cc2)c1	1.3	4.0	-0.5	-28.8	-15.0
CCOc1cc(CNc2ccc(O)cc2)cc(Br)c1OCc1ccccc1F	x	x	x	44.4*	x
C/C(CC(=O)Nc1cc(C)ccn1)=N\NC(=O)c1cccc(C)c1O	35.4*	4.0	0.1	33.0	11.2
CCOC(=O)c1[nH]c(C)c(C(=O)N2CCN(c3ccccc3)CC2)c1C	8.2	0.9	-2.5	-4.3	-1.0
CCc1nnc(NC(=O)c2ccc(S(=O)(=O)N3CCc4ccccc4C3)cc2)s1	6.4	-0.7	2.4	2.0	3.5
O=[N+]([O-])c1ccccc1/C=C/C1Nc2cccc3cccc(c23)N1	x	8.5	21.5*	x	27.0
OCC1OC(n2cnc3c(=S)nc[nH]c32)CC1O (centres undefined)	-5.0	1.7	21.2*	1.4	-11.1
CCCCN1CN2Cc3ccccc3C2CS1(=O)=O (centres undefined)	x	-1.8	6.8	x	-7.6
CCOC(=O)c1ccccc1S(=O)(=O)N1CCN(c2nc(-c3cccs3)nc3ccccc23)CC1	x	-0.8	0.5	x	-2.1
Cc1[nH]n(-c2ccccc2)c(=O)c1C=NCCc1ccccc1	5.9	2.1	-3.3	0.9	0.0
Cc1ncc(CO)c(/C=N/NC(=S)Nc2cccc(Cl)c2)c1O	x	x	x	42.8*	x
O=C(/C=C/c1ccco1)NC(=S)Nc1ccccc1	0.9	-5.0	22.8*	-6.2	-5.7
CC(CC(=O)O)Nc1ccccc1O (centres undefined)	-0.1	0.6	23.1*	0.3	29.4
CC(/C=N/n1c(-c2ccc(C)cc2)n[nH]c1=S)=C\c1ccco1	-0.4	9.8	17.5	-7.2	-0.4
O=C(CSC1=NC2(CCCCC2)N=C1c1ccccc1)Nc1ccc2c(c1)OCCO2	-3.1	6.0	22.1*	-23.6	-3.1
NC1=NC(=O)C(CC(=O)NCc2ccccc2)S1 (centres undefined)	3.2	-1.4	16.6	2.4	0.7
CCCc1cc(=O)[nH]c(SCC(=O)c2ccc(S(=O)(=O)N3CCCC3)cc2)n1	10.2	-5.4	22.0*	-5.9	4.3
COc1ccc2cc(C(=O)N/N=C/c3sc4ccccc4c3O)ccc2c1	-10.4	1.0	24.7*	31.2	3.0
C[C@@H]1COc2cccc(N3CCCC3)c2S(=O)(=O)N1	-2.7	4.3	-0.2	x	-4.7
SMILES	TCR-CD3 inh	SIAE inh	PRMT1 FP inh	HTRA1 inh	ABHD4 inh
Oc1ccc(/C=N/N2CCN(C3c4ccccc4-c4ccccc43)CC2)cc1	-1.3	0.8	-1.5	4.7	-1.0
N#CC1=C(N)Oc2cc(N)ccc2C1c1ccc(F)cc1F (centres undefined)	-0.6	2.2	23.9*	9.4	20.9
Cc1ccc(C(=O)OCC(=O)Nc2ccccc2N2CCOCC2)cc1	-1.6	18.0*	-3.2	-6.9	0.6
Nc1cc(S(=O)(=O)N2CCOCC2)ccc1N1CCCCC1	-6.6	0.8	16.6	1.4	5.3
O=C1/C(=C/c2cccnc2)SC(=S)N1NS(=O)(=O)c1ccccc1	6.0	6.2	22.6*	-3.2	1.1
Cc1cccc(-n2c(O)c(C=Nc3c(C)n(C)n(-c4ccccc4)c3=O)c3ccccc3c2=O)n1	-9.3	-0.8	4.0	-6.3	3.1
COc1ccc(OC)c(C(=O)NC(CC(N)=O)c2ccc(N3CCN(c4ccccn4)CC3)c([N+](=O)[O-])c2)c1 (centres undefined)	-1.9	7.7	-0.4	1.4	2.4
CSc1nc(SCCO)c2sc3nc(-c4ccco4)c4c(c3c2n1)CC(C)(C)OC4	-1.9	-8.1	22.1*	-21.8	2.5
O=C(N/N=C/c1sc2ccccc2c1O)c1cccc2ccccc12	-0.3	-2.0	55.0*	20.0	18.7
Cc1nc(SC2CC(=O)N(c3cc(Cl)cc(Cl)c3)C2=O)nc2c1CCCC2 (centres undefined)	-7.7	-3.7	24.1*	-22.9	-31.2
c1cc2c(cc1C1=NNC(=NC3CC3)SC1)OCCO2	-1.3	0.3	46.3*	3.3	12.3
